Source: ChEMBL document CHEMBL4828721, “Substituted dienes prepared from betulinic acid - Synthesis, cytotoxicity, mechanism of action, and pharmacological parameters” (Eur J Med Chem, 2021)
The source made the active and inactive calls. The calls are words filed in the database; no cut-off is given here.

Assays:
[1] = system: A549; experiment: Cytotoxicity against human A549 cells assessed as reduction in cell viability measured after 72 hrs by MTS assay; type: functional, cell-based; details: A549, 72 h
[2] = system: CCRF-CEM; experiment: Induction of apoptosis in human CCRF-CEM cells assessed as late apoptotic cells at 5 times IC50 measured after 24 hrs by Annexin V-FITC/PI staining based flow cytometry analysis (Rvb= 1.4%); type: functional
[3] = system: CCRF-CEM; experiment: Induction of mitotic arrest in human CCRF-CEM cells assessed as phosphorylation of histone H3 at Ser10 at IC50 measured after 24 hrs by propidium iodide staining based flow cytometry analysis (Rvb= 1.72%); type: functional
[4] = Efflux ratio of apparent permeability across basolateral to apical side to apparent permeability across apical to basolateral side in dog MDCK-MDR1 cells at pH 7.4 at 10 micromol/L measured after 1 hr by RF-MS analysis; type: ADME, cell-based, Canis lupus familiaris; details: MDCK-MDR1, pH 7.4, dose 10 µmol/L
How it was run: (§1)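 Efflux ratio is Papp(B→A)/Papp(A→B) from bidirectional transport across Caco-2 (2 h) or MDCK-MDR1 (1 h) monolayers. Compound was dosed in HBSS pH 7.4 and quantified by RapidFire MS/MS. Run in duplicates. ER > 2 was taken as a potential P-gp substrate.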

[5] = Microsomal stability in human liver microsomes assessed as parent compound remaining at 2 uM in the presence of NADPH measured after 30 mins by RF-MS analysis; type: ADME, Microsome; details: read-out: Stability
How it was run: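 Human liver microsomes incubated with compound in the presence of NADPH cofactor to assess phase I oxidation. Intrinsic clearance was derived from the decline of the parent compound.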

[6] = system: CCRF-CEM; experiment: Cell cycle arrest in human CCRF-CEM cells assessed as accumulation of cells at G2/M phase at IC50 measured after 24 hrs by propidium iodide staining based flow cytometry analysis (Rvb= 21.62%); type: functional
[7] = system: CCRF-CEM; experiment: Cell cycle arrest in human CCRF-CEM cells assessed as accumulation of cells at sub G1 phase at 5 times IC50 measured after 24 hrs by propidium iodide staining based flow cytometry analysis (Rvb= 2.77%); type: functional
[8] = system: CCRF-CEM; experiment: Inhibition of RNA synthesis in human CCRF-CEM cells at 5 times IC50 by […] incorporation assay (Rvb= 36.54%); type: functional; parameters: scale not given: the % may be the effect or the level left
[9] = system: CCRF-CEM; experiment: Induction of mitotic arrest in human CCRF-CEM cells assessed as phosphorylation of histone H3 at Ser10 at 5 times IC50 measured after 24 hrs by propidium iodide staining based flow cytometry analysis (Rvb= 1.72%); type: functional
[10] = Apparent permeability of the compound in human Caco2 cells assessed as recovery rate at pH 7.4 at 10 micromol/L measured after 1 hr by RF-MS analysis; type: ADME, cell-based; details: Caco-2, pH 7.4, dose 10 µmol/L, read-out: Activity
[11] = Efflux ratio of apparent permeability across basolateral to apical side to apparent permeability across apical to basolateral side in human Caco2 cells at pH 7.4 at 10 micromol/L measured after 2 hrs by RF-MS analysis; type: ADME, cell-based; details: Caco-2, pH 7.4, dose 10 µmol/L; how it was run: as §1
[12] = system: CCRF-CEM; experiment: Induction of cell cycle arrest in human CCRF-CEM cells assessed as downregulation of cyclin D1 protein expression at 5 times IC50 measured after 24 hrs by western blot analysis; type: functional, cell-based
How it was run: (§2)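 Protein (15 µg/lane) was resolved by 10% SDS-PAGE and transferred to nitrocellulose. Blocked in 5% milk/TBST, then probed overnight at 4 °C with primary antibodies (1:1000) and HRP secondaries. Detected by ECL, with β-actin as loading control.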

[13] = system: CCRF-CEM; experiment: Induction of apoptosis in human CCRF-CEM cells assessed as late apoptotic cells at IC50 measured after 24 hrs by Annexin V-FITC/PI staining based flow cytometry analysis (Rvb= 1.4%); type: functional
[14] = system: MRC5; experiment: Cytotoxicity against human MRC5 cells assessed as reduction in cell viability measured after 72 hrs by MTS assay; type: cell-based; details: MRC5, 72 h
[15] = system: CCRF-CEM; experiment: Induction of apoptosis in human CCRF-CEM cells assessed as activation of caspase 8 at 5 times IC50 measured after 24 hrs by western blot analysis; type: functional, cell-based; how it was run: as §2
[16] = Cytotoxicity against paclitaxel resistant human K562-Tax cells assessed as reduction in cell viability measured after 72 hrs by MTS assay; type: functional, cell-based
[17] = Cytotoxicity against human HCT116 p53-null cells assessed as reduction in cell viability measured after 72 hrs by MTS assay; type: functional, cell-based
[18] = system: CCRF-CEM; experiment: Induction of apoptosis in human CCRF-CEM cells assessed as activation of caspase 9 at 5 times IC50 measured after 24 hrs by western blot analysis; type: functional, cell-based; how it was run: as §2
[19] = system: CEM-DNR; experiment: Cytotoxicity against daunorubicin resistant human CEM-DNR cells assessed as reduction in cell viability measured after 72 hrs by MTS assay; type: functional, cell-based
[20] = Apparent permeability of the compound in human Caco2 cells at pH 7.4 at 10 micromol/L measured after 2 hrs by RF-MS analysis; type: ADME, cell-based; details: Caco-2, pH 7.4, dose 10 µmol/L
How it was run: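 Caco-2 and MDCK-MDR1 cells grown on polyester Transwell filters (0.4 and 1 µm pores) in DMEM pH 7.4 with 10% FBS; monolayer integrity checked by Lucifer Yellow rejection. Cells washed and pre-equilibrated 1 h in HBSS pH 7.4, then dosed with compound in HBSS pH 7.4. Incubation was 1 h for MDCK and 2 h for Caco-2. Samples lyophilized and quantified by RapidFire MS/MS with internal standard. Duplicates. Papp = (dQ/dt)/(C0·A).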

[21] = system: CCRF-CEM; experiment: Induction of apoptosis in human CCRF-CEM cells assessed as dead cells at 5 times IC50 measured after 24 hrs by Annexin V-FITC/PI staining based flow cytometry analysis (Rvb= 0.3%); type: functional
How it was run: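 They were washed in ice-cold PBS and incubated with Annexin V-FITC plus PI for 20 min at room temperature in the dark. Cells were then pelleted and resuspended in binding buffer (10 mmol/L HEPES/NaOH pH 7.4, 140 mmol/L NaCl, 2.5 mmol/L CaCl2). Read on a FACSAria II, ≥10,000 cells per sample.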

[22] = system: CCRF-CEM; experiment: Induction of apoptosis in human CCRF-CEM cells assessed as downregulation of Bcl2 expression at 5 times IC50 measured after 24 hrs by western blot analysis; type: functional, cell-based; how it was run: as §2
[23] = system: CCRF-CEM; experiment: Induction of apoptosis in human CCRF-CEM cells assessed as upregulation of BAX expression at 5 times IC50 measured after 24 hrs by western blot analysis relative to control; type: functional; how it was run: as §2

SMILES	IC50 [1]	Activity [2]	Activity [3]	efflux ratio at 1 h, 10 µM [4]	remaining at 0.5 h, 2 µM [5]	Activity [6]	Activity [7]	Activity [8]	Activity [9]	recovery at 1 h, 10 µM [10]	efflux ratio at 2 h, 10 µM [11]	Activity [12]	Activity [13]	IC50 [14]	Activity [15]	IC50 [16]	IC50 [17]	Activity [18]	IC50 [19]	Papp at 2 h, 10 µM [20]	further results
C=C(/C=C/c1cccc(Cl)c1)[C@@H]1CC[C@]2(C(=O)O)CC[C@]3(C)[C@H](CC[C@@H]4[C@@]5(C)CC[C@H](O)C(C)(C)[C@@H]5CC[C@]43C)[C@@H]12	29.2 µM	4.7%	1.5%	2.9	92.4%	14.39%	9.13%	11.37%	1.52%	42.1%	2.64	Active	4.6%	32.6 µM	inactive	25.6 µM	15.2 µM	Active	25.5 µM	17.5 ×10⁻⁶ cm/s	
C=C(/C=C/c1ccc([N+](=O)[O-])cc1)[C@@H]1CC[C@]2(C(=O)O)CC[C@]3(C)[C@H](CC[C@@H]4[C@@]5(C)CC[C@H](O)C(C)(C)[C@@H]5CC[C@]43C)[C@@H]12	14.3 µM	9.6%	2.9%	3.06	78.5%	23.16%	25.04%	4.07%	0.93%	58.5%	2.5	Active	4.9%	19.2 µM	inactive	23.4 µM	15.7 µM	Active	22.9 µM	0.96 ×10⁻⁶ cm/s	Activity [21]: 1.9%; Activity [22]: Active; Activity [23]: 20%
